The EternaBench riboswitch data

Test system: MS2 coat protein
Experiment: apparent Kd, MS2 coat protein; higher = weaker binding; RNA-MaP array; FMN 200 µM where present
Procedure, shortened: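 On Illumina sequencing-chip clusters, designs were transcribed by stalled E. coli RNA polymerase and titrated with SNAP-549-labelled MS2 coat protein (0.7 or 1.5 nM, doubling to 3 µM), without and then with constant ligand, in 100 mM Tris-HCl pH 7.5, 80 mM KCl, 4 mM MgCl2, BSA, DTT, yeast tRNA and Tween-20. Apparent Kd is the median of filtered per-cluster curve fits to green signal normalised to red-channel RNA signal and control-cluster median Fmax.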

[1] = designed as: OFF switch for flavin mononucleotide, no ligand
[2] = ligand present: flavin mononucleotide, designed as: OFF switch for flavin mononucleotide
[3] = designed as: ON switch for flavin mononucleotide, no ligand
[4] = ligand present: flavin mononucleotide, designed as: ON switch for flavin mononucleotide

Row | Sequence | apparent Kd [1] [nM] | apparent Kd [2] [nM] | apparent Kd [3] [nM] | apparent Kd [4] [nM]
1 | UCACGGUAUGUAGGAUAUGCAUAGCAUUGCUAUGCAGAAGGACAUGAGGAUCACCCAUGUAUGUAUUCCAUACUAAUCCCGUGA | 5.65 | 5.56 | – | –
2 | CUGACGCAAGCAGGAUAUCUACUGGCGAUGGUACAUGAGGAUCACCCAUGUAGAGAAGGGCUAAGUGGAAGGAUAAAAUAAAAG | 110 | 120 | – | –
3 | CGCAAUAUACAGAAGGAGUUAUUGAGAGGUUUACUAGGAUAUGUUCACAUGAGGAUCACCCAUGUCAUAUGGUUUUUUAUUGCG | 13.6 | 11.4 | – | –
4 | AUUAUAAAGGUAGGAUAUAGUAUUAUAAUUAAAUUAGAAGGAUCUCACAUGAGGAUCACCCAUGUAAGAGGAUCACCCAUGUAU | 9.64 | 9.62 | – | –
5 | UUUAGUUUAGGAUAUGUAGACAUUAACAUGAGGAUCACCCAUGUAGAUCCUGAAUUGGCUACAGAAGGGAGCAUUU | 290 | 314 | – | –
6 | UUGAAAUUGUAAGGAUAUACUCUGUGAUGAAGAGUAGAAGGUACUUACAUGAGGAUCACCCAUGUUUAACGAGAUACUAAUCGU | – | – | 32 | 16.6
7 | UGGUAUUAGGGAGGAUAUGGGAAGAUACAUGAGGAUCACCCAUGUUUAAGAAUGCCGAGAGGCAACUAGAAGGCCCUAGUACCU | – | – | 500 | 20.3
8 | UGCAUGUAAGGAUAUGCAUCCGCCGACGUCCCGGCGGCACAGCAGAAGGUACAUGAGGAUCACCCAUGUGUCCC | 28.8 | 155 | – | –
9 | GGGUGAGACGAGAAGGGAUUUUCACAUGAGGAUCACCCAUGUCGAGUAGUCAGGAUAUCGGGCCAUGAUUACCCUAUAGAAGAC | – | – | 298 | 70.5
10 | GGCCCGGGAGGAUAUACAUGAGGAUCACCCAUGUGCGGGCCCGGGAUCCCGGGCCCGUGUAGAAGGCCCGGGCC | 13.4 | 16.5 | – | –
11 | UGUUGUAUUACAGGAUAUCUAGUAUUUUUAUUGAGAGAAGGGUAUUCACAUGAGGAUCACCCAUGUAUAUACGAGGAAGUUGUG | – | – | 50.5 | 49
12 | ACAUGCAUAGCGAUAUGAUCGAGAGAUCAUGUCGAAAAUUUUAGAAGGACAUGAGGAUCACCCAUGUAGGAUAUGGGAGCAUGA | – | – | 62.6 | 16.3
13 | UAUAGACAUGAGGAUCACCCAUGUAAGGAUAUCGGUACUAAUGGUAUAAUCUACUUAGCGAGAAGGUACAAUGU | 31 | 30.6 | – | –
14 | CUCGGCGCACAGAAGGAUCGGUACAUGAGGAUCACCCAUGUAAGCAAAGAUAGGAUAUGUGGAGCUUACAGGGAAAUUGAACAA | – | – | 74.6 | 10.8
15 | GGUUGUAAUGUCAGCGAGUGUUAGAGAAGGUACAUGAGGAUCACCCAUGUACGUGAUCUUGCGAGUAAGGAUAUCUGUUAUUCA | 5.2 | 5.5 | – | –
16 | GGUCGUCACAUUUACAUGAGGAUCACCCAUGUCGAAAGACAUGAGGAUAUGCUACCUAAUUGGUAGCAGAAGGCAUGGACGACC | – | – | 455 | 234
17 | GUCUGGCUAGGAUAUACAGUGUCCACAAGUUAGUUACCCUAACAUGAGGAUCACCCAUGUAGAAGGAGUGAGAA | 72.9 | 308 | – | –
18 | UGAUAACAUGUAGGAUAUGCAGCAUUGACCAUUGCAGAAGGACAUGAGGAUCACCCAUGUACCGAUACAAUGGGAUCACGCAAU | 15.3 | 18.5 | – | –
19 | CAGCAUCAUGUAGGAUAUGCGUGGCGAAGCUAUGCAGAAGGACAUGAGGAUCACCCAUGUCUUAGCUAGCGUACUAGCUUGCUG | 7.5 | 21.4 | – | –
20 | GUGGUCAGACAUGAGGAUCACCCAUGUGGAAUAAAUAAGGUCAAGGAUAUUCAAUAUAGGAUAUAGAAGAAGGUGAGGUUGGUG | – | – | 136 | 188
21 | UGUGUGUGGCAGGAUAUGCCGGUAGUAGGACGGGUAGAAGGGUCUACAUGAGGAUCACCCAUGUGGCCGGUUGG | 17.7 | 17.7 | – | –

Row | Sequence | apparent Kd [1] [nM] | apparent Kd [2] [nM] | apparent Kd [3] [nM] | apparent Kd [4] [nM]
22 | ACAAAUGGAGGAUAUACAUGAGGAUCACCCAUGUUUAUCCUACAUAUGUGAUACUCAUGUAGAAGGCCAUAUGA | 12.7 | 12.5 | – | –
23 | GGAUAGGGCAGAGGAUAUACGUGCUAGAGAUACUAGCAAAAUUUCCUCACAUGAGGAUCACCCAUGUAGAAGGCUGUCCUAUCG | 14.1 | 464 | – | –
24 | UUGGACGUCGUAGGAUAUGUAAGAUAUUCCUACAUGAGGAUCACCCAUGUUGACAUGGAAGAAGGACAGAAGGACGAUGUCCAU | – | – | 6.47 | 4.87
25 | CCGGAAACGGGUAGCUGACAUGAGGAUCACCCAUGUGUAUCACAGGAUAUGGAUCCUAAUUGGAUCCAGAAGGGUGUCAGCUAC | – | – | 1130 | 105
26 | GCGUAACAUGAGGAUCACCCAUGUACUCGAGAAUUCGAGUGUAGAAGGGUGACCGGUCGUUUGGCACAGGAUAUACACGCUGUG | – | – | 31.5 | 12
27 | AGUAACAGAGGAUAUACUGUUUUAUGUGUUUAUUAUUUUGAACAUGAGGAUCACCCAUGUAGAAGGCUGAAUAA | – | 21.9 | – | –
28 | AGGAUCCUAUCAAGACAAAUGUACAUGAGGAUCACCCAUGUGCAGGAUAUAGCUAGUUACGGUGGCUAGAAGGGCACACCAAAA | 6.72 | 14.3 | – | –
29 | UUAUGUUUUGUAGGAUAUCAUUAGUUUUGUAUUUUAAUUGUAAUUUAGAUAUGAGAAGGACAUUUACAUGAGGAUCACCCAUGU | 20.3 | 14.2 | – | –
30 | GCCAUCGCAUGAGGAUAUGGCACCGAAACGGUGCCAGAAGGCAUGUCAAUAGACAUGAGGAUCACCCAUGUAUUAUCGAUGGCA | – | – | 274 | 29.1
31 | GCAUCCAAUGUGAGGAUAUACCUCUGGAUACAUAGGUAGAAGGCACAUGAGGAUCACCCAUGUCCUAAGGAUGC | 130 | 149 | – | –
32 | GUCAGCUCGUGAGGAUAUACAUGAGGAUCACCCAUGUGAUCAAUAGCAGCUUCGGCUGCAUACAUGUAGAAGGCACGAGCUGAU | 43.1 | 62.9 | – | –
33 | AAGGAAACCACAGGAUAUGGCUAGCAUAGCUAGCCAGAAGGGUGGUCGAAACCAUGUAAAUACAUGAGGAUCACCCAUGUGUCC | – | – | 189 | 271
34 | GGAAAACAUGAGGAUCACCCAUGUGAGGAUAUCGAUGUCCAGGGCCUGCUGCGGGACUCGAGAAGGCAGUGGGA | 41.2 | 21.7 | – | –
35 | UUGUACAUAGGAUAUAGUUGUUUGUACAUGAGGAUCACCCAUGUUAUGUAUGUUUUGCUUCUAGAAGGAUGUUGUU | 33.2 | 24.4 | – | –
36 | CUAAUUAGUCAGAAGGUGCUGCCGGAAUCAUAGCAAGGAUAUGACAUGAGGAUCACCCAUGUACAGAUCCUACAUAAAAUCAGG | 5.73 | 8.98 | – | –
37 | ACAUUUGGAGGAUAUACCGCUAAGUCAAAUGCAGACCUCCCACAUGAGGAUCACCCAUGUAGAAGGUCAUCUGG | 17.1 | 17.6 | – | –
38 | AGCUGUGGCAGAGGAUAUACUACUAUAAUCCAUUGCAAAUAGCGAUGGACAUGAGGAUCACCCAUGUAGAAGGCUGUCACAGCA | 45.6 | 176 | – | –
39 | UCACGGGAUUGAGGAUAUAUAUUAAUUUUUACAAUAGAAGGCAAAUUGUUAGUUUUUUCACUAUACAUGAGGAUCACCCAUGUU | 27.4 | 25.1 | – | –
40 | CUUAGUAUCUAGGAUAUCUAGUACAUAGUAUCUAGAGAAGGAGAUACAUGAGGAUCACCCAUGUUCUGUGAUCU | 272 | 40.4 | – | –
41 | AAUAUAAAGAGCUGGAACCUAAUAACAUGAGGAUCACCCAUGUAGGAUAUCAGCACGAUAAGUGCUGAGAAGGACAUCCAGCUC | 14.7 | 14.8 | – | –
42 | ACUAGAUGAGGAUAUACACAUUUUAGUGUUCCUCUAGAUUAACAUGAGGAUCACCCAUGUAGAAGGCAUCAUUU | 78.5 | 231 | – | –
